# Measurements taken from ChEMBL document CHEMBL3593160, “Orally active ghrelin receptor inverse agonists and their actions on a rat obesity model” (Bioorg Med Chem, 2015).
# The source made the active and inactive calls. No cut-off for these calls is given here.
# Legend:
# [1] = Total clearance in ICR mouse by LC/MS/MS method; assay type: ADME, organism-based; conditions: in vivo
# [2] = target: T1, Growth hormone secretagogue receptor type 1 (Rattus norvegicus, UniProt O08725); experiment: Antagonist activity at ghrelin receptor in Sprague-Dawley rat primary pituitary cells assessed as inhibition of ghrelin-induced growth hormone secretion incubated for 15 mins by ELISA method; assay type: cell-based, Pituitary gland cell
# T1 sequence (O08725 whole entry): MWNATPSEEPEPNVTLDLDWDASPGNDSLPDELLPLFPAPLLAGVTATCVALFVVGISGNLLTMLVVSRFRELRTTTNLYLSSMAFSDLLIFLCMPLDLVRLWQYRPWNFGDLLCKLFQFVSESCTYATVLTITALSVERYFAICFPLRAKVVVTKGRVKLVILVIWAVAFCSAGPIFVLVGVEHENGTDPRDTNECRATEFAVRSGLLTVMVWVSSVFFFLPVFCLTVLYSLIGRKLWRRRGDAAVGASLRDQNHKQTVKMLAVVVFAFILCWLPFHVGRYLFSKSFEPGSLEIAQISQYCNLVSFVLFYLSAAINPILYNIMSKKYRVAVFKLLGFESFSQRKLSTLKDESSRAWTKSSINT
# Procedure, shortened: (§1)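 SD rat (6–8 weeks, male) anterior pituitary cells dispersed with collagenase and papain and cultured 2 days. Cells preincubated 1.5 h in HBSS with 1% BSA, 0.25% glucose and 25 mM HEPES, then treated 15 min at 37 °C with 1 nM ghrelin present. GH in supernatant measured by ELISA. Inhibition = (C−E)/C×100.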
# [3] = target: Growth hormone secretagogue receptor type 1 (Rattus norvegicus) (UniProt O08725); experiment: Antagonist activity at rat ghrelin receptor expressed in CHO cells assessed as blocking of human ghrelin-induced response by FLIPR based intracellular Ca2+ mobilization assay relative to control; assay type: functional, cell-based
# Chain of Growth hormone secretagogue receptor type 1 (Rattus norvegicus) (O08725 whole entry): as above
# Procedure, shortened: (§2)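 CHO cells stably expressing rat ghrelinR, loaded with Calcium 3 dye for 2.5 h at room temperature in HBSS with 20 mM Hepes, 2.5 mM probenecid and 1 mg/mL BSA. Compound added, then 1 nM human ghrelin. Response taken as peak fluorescence minus basal.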
# [4] = target: T1, Growth hormone secretagogue receptor type 1; experiment: Antagonist activity at rat ghrelin receptor expressed in CHO cells assessed as blocking of human ghrelin-induced response by FLIPR based intracellular Ca2+ mobilization assay; assay type: functional, cell-based; procedure, shortened: as §2
# [5] = Oral bioavailability in ICR mouse by LC/MS/MS method; assay type: ADME, organism-based; conditions: in vivo
# [6] = target: Growth hormone secretagogue receptor type 1 (Homo sapiens, UniProt Q92847); experiment: Displacement of [125I]human ghrelin from human ghrelin receptor expressed in CHO cell membranes incubated for 30 mins by scintillation counting method
# Chain of Growth hormone secretagogue receptor type 1 (Homo sapiens, UniProt Q92847) (Q92847 whole entry): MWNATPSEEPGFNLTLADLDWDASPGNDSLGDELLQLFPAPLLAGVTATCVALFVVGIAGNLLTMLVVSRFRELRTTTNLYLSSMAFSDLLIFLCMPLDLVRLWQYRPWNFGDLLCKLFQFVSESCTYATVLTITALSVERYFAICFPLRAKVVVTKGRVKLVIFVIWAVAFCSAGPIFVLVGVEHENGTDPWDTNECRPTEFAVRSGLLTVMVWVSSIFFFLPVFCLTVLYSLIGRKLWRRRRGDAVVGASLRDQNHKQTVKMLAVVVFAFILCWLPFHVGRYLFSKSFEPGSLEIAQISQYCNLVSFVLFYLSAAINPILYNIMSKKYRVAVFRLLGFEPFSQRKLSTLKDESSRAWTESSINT
# Procedure, shortened: (§3)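 Membranes from CHO cells stably expressing rat or human ghrelinR (3.34 µg protein) incubated with 0.04 nM [125I]human ghrelin and varied compound concentrations for 30 min at room temperature. Buffer: 50 mM Hepes pH 7.5, 1 mM CaCl2, 5 mM MgCl2, 75 mM NaCl, 0.5% BSA. Membranes filtered and washed; bound radioactivity counted by scintillation.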
# [7] = target: T1, Growth hormone secretagogue receptor type 1; experiment: Displacement of [125I]human ghrelin from rat ghrelin receptor expressed in CHO cell membranes incubated for 30 mins by scintillation counting method; procedure, shortened: as §3
# [8] = target: T1, Growth hormone secretagogue receptor type 1; experiment: Inverse agonist activity rat ghrelin receptor expressed in HEK293 cells by luciferase reporter gene assay; assay type: cell-based
# Procedure, shortened: (§4)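 HEK293 cells transiently transfected (about 5 h, Lipofectamine 2000) with rat ghrelinR vector (10 ng) and pNFAT-Luc (100 ng) per well. Compounds added in RPMI1640 with 0.1% dialyzed FBS and incubated overnight at 37 °C. Constitutive NFAT-luciferase signal read by luminescence; viability checked by AlamarBlue.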
# Liver microsome = experiment: Metabolic stability in human liver microsomes assessed as metabolic rate at 1 uM incubated for 30 mins in presence of NADPH by LC/MS/MS method; assay type: ADME; conditions: 0.5 h
# [9] = target: Growth hormone secretagogue receptor type 1 (Rattus norvegicus) (UniProt O08725); experiment: Antagonist activity at ghrelin receptor in Sprague-Dawley rat primary pituitary cells assessed as inhibition of ghrelin-induced growth hormone secretion incubated for 15 mins by ELISA method relative to control; assay type: cell-based; conditions: Pituitary gland cell; procedure, shortened: as §1
# [10] = target: Growth hormone secretagogue receptor type 1 (Rattus norvegicus) (UniProt O08725); experiment: Inverse agonist activity rat ghrelin receptor expressed in HEK293 cells by luciferase reporter gene assay relative to control; assay type: cell-based; procedure, shortened: as §4
# [11] = Ratio of drug concentration in brain of Sprague-Dawley rat model of high-fat diet-induced obesity at 10 mg/kg, po BID for 3 week to IC50 for displacement of [125I]human ghrelin from rat ghrelin receptor expressed in CHO cell membranes; assay type: organism-based; conditions: in vivo, 504 h
# Procedure, shortened: (§5)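 Brain level estimated as mean plasma concentration (AUC0-24/24 h, day 1 of twice-daily oral dosing in HFD-obese SD rats) multiplied by the B/P ratio from normal rats. The ratio divides this by the binding IC50.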
# [12] = Ratio of free plasma concentration in Sprague-Dawley rat model of high-fat diet-induced obesity at 30 mg/kg, po BID for 3 week to IC50 for displacement of [125I]human ghrelin from rat ghrelin receptor expressed in CHO cell membranes; assay type: organism-based; conditions: in vivo, 504 h
# Procedure, shortened: (§6)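 Free concentration = total concentration × free fraction from human plasma protein binding by equilibrium dialysis. Plasma level is AUC0-24/24 h on day 1 of twice-daily oral dosing in HFD-obese SD rats. Brain level is plasma × B/P ratio from normal rats. Each is divided by the binding IC50.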
# [13] = Ratio of free plasma concentration in Sprague-Dawley rat model of high-fat diet-induced obesity at 10 mg/kg, po BID for 3 week to IC50 for displacement of [125I]human ghrelin from rat ghrelin receptor expressed in CHO cell membranes; assay type: organism-based; conditions: in vivo, 504 h; procedure, shortened: as §6
# Rattus norvegicus [14] = experiment: Inhibition of total calorie intake in Sprague-Dawley rat model of high-fat diet-induced obesity at 30 mg/kg, po BID 3 weeks; assay type: functional, organism-based; conditions: in the assay text read “14 days” for “3 weeks”
# Procedure, shortened: (§7)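 Male SD rats given a 60% fat diet for 10 weeks, habituated 3 weeks to oral vehicle, and randomized to vehicle, treatment or pair-fed groups. Oral dosing twice daily (9:30 am, 6:00 pm) as a 0.5% hydroxypropyl cellulose suspension. Body weight and daily food intake recorded before the morning dose. Pair-fed rats got the previous day's treated-group mean intake plus vehicle.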
# [15] = Ratio of plasma concentration in Sprague-Dawley rat model of high-fat diet-induced obesity at 10 mg/kg, po BID for 3 week to IC50 for displacement of [125I]human ghrelin from rat ghrelin receptor expressed in CHO cell membranes; assay type: organism-based; conditions: in vivo, 504 h
# Procedure, shortened: (§8)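 Mean plasma concentration (AUC0-24/24 h, day 1 of twice-daily oral dosing in HFD-obese SD rats) divided by the binding IC50.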
# [16] = Ratio of drug concentration in brain of Sprague-Dawley rat model of high-fat diet-induced obesity at 30 mg/kg, po BID for 3 week to IC50 for displacement of [125I]human ghrelin from rat ghrelin receptor expressed in CHO cell membranes; assay type: organism-based; conditions: in vivo, 504 h; procedure, shortened: as §5
# [17] = AUC (0 to 24 hrs) in Sprague-Dawley rat model of high-fat diet-induced obesity at 30 mg/kg, po BID for 3 weeks; assay type: ADME, organism-based; set-up: time < 24 hr, dose 30 mg/kg, route oral; conditions: in vivo
# Procedure, shortened: (§9)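 Male SD rats fed 60% fat diet for 10 weeks, habituated to oral vehicle dosing for 3 weeks. Compound given orally as a suspension in 0.5% hydroxypropyl cellulose at 9:30 am and 6:00 pm. Plasma levels measured on the first dosing day. AUC0-24 from these levels; mean plasma concentration = AUC0-24/24 h.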
# Rattus norvegicus [18] = experiment: Oral bioavailability in Sprague-Dawley rat at 10 mg/kg by LC/MS/MS method; assay type: ADME, organism-based; conditions: in vivo
# Procedure, shortened: (§10)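 Non-fasted SD rats (n = 3/group) dosed 10 mg/kg orally or 1 mg/kg iv in 5% DMSO/10% HPCD in saline. Heparinized plasma sampled 0.08 (iv only) to 24 h. Parameters by noncompartmental analysis.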
# [19] = Ratio of free drug concentration in brain of Sprague-Dawley rat model of high-fat diet-induced obesity at 30 mg/kg, po BID for 3 week to IC50 for displacement of [125I]human ghrelin from rat ghrelin receptor expressed in CHO cell membranes; assay type: organism-based; conditions: in vivo, 504 h; procedure, shortened: as §6
# [20] = Drug concentration in brain of Sprague-Dawley rat model of high-fat diet-induced obesity at 10 mg/kg, po BID for 3 weeks; assay type: ADME, organism-based; conditions: read-out: Drug uptake; procedure, shortened: as §5
# Rattus norvegicus [21] = experiment: Inhibition of total calorie intake in Sprague-Dawley rat model of high-fat diet-induced obesity at 10 mg/kg, po BID 3 weeks; assay type: functional, organism-based; conditions: in the assay text read “14 days” for “3 weeks”; procedure, shortened: as §7
# [22] = Plasma concentration in Sprague-Dawley rat model of high-fat diet-induced obesity at 10 mg/kg, po BID for 3 weeks; assay type: ADME, organism-based; procedure, shortened: as §9
# Rattus norvegicus [23] = experiment: Total clearance in Sprague-Dawley rat at 1 mg/kg, iv by LC/MS/MS method; assay type: ADME, organism-based; conditions: in vivo; procedure, shortened: as §10
# [24] = Ratio of free drug concentration in brain of Sprague-Dawley rat model of high-fat diet-induced obesity at 10 mg/kg, po BID for 3 week to IC50 for displacement of [125I]human ghrelin from rat ghrelin receptor expressed in CHO cell membranes; assay type: organism-based; conditions: in vivo, 504 h; procedure, shortened: as §6
# Rattus norvegicus [25] = experiment: AUC (0 to 24 hrs) in Sprague-Dawley rat model of high-fat diet-induced obesity at 10 mg/kg, po BID for 3 weeks; assay type: ADME, organism-based; set-up: dose 10 mg/kg, time < 24 hr, route oral; conditions: in vivo; procedure, shortened: as §9
# [26] = Ratio of drug level in brain to plasma of Sprague-Dawley rat at 1 mg/kg, iv after 2 hrs by LC/MS/MS method; assay type: ADME, organism-based; conditions: read-out: BPR
# [27] = Plasma concentration in Sprague-Dawley rat model of high-fat diet-induced obesity at 30 mg/kg, po BID for 3 weeks; assay type: ADME, organism-based; procedure, shortened: as §9
# [28] = Protein binding in human plasma at 10 uM incubated for 4 hrs by equilibrium dialysis; assay type: ADME, cell-free; conditions: read-out: PPB
# Procedure, shortened: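 10 µM compound in human plasma dialysed against DPBS pH 7.4 for 4 h at 37 °C by rapid equilibrium dialysis. Plasma and buffer fractions acetonitrile-extracted and quantified by LC/MS/MS.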
# [29] = Ratio of plasma concentration in Sprague-Dawley rat model of high-fat diet-induced obesity at 30 mg/kg, po BID for 3 week to IC50 for displacement of [125I]human ghrelin from rat ghrelin receptor expressed in CHO cell membranes; assay type: organism-based; conditions: in vivo, 504 h; procedure, shortened: as §8
# [30] = Drug concentration in brain of Sprague-Dawley rat model of high-fat diet-induced obesity at 30 mg/kg, po BID for 3 weeks; assay type: ADME, organism-based; conditions: read-out: Drug uptake; procedure, shortened: as §5
# Rattus norvegicus [31] = experiment: Inhibition of daily weight gain in Sprague-Dawley rat model of high-fat diet-induced obesity at 30 mg/kg, po BID for14 days; assay type: functional, organism-based; procedure, shortened: as §7
IC50 [2],Efficacy [3],IC50 [4],IC50 [6],IC50 [7],IC50 [8],Drug metabolism (Liver microsome),Efficacy [9],Efficacy [10],Ratio [11],Ratio [12],Ratio [13],Ratio [15],Ratio [16],AUC at 24 h [17],F (Rattus norvegicus [18]),Ratio [19],concentration at 504 h [20],SMILES,inhibition (Rattus norvegicus [14]),inhibition (Rattus norvegicus [21]),further results
32.8 nM,> 95%,100 nM,0.3 nM,5.6 nM,9.8 nM,39 pmol/min/mg,> 95%,> 95%,–,–,–,–,–,–,–,–,–,COc1ccc(CNC(=O)c2cc(C3=C[C@@H]4CC[C@H](C3)N4C(C)=O)cnc2NCc2ccc3c(c2)OCO3)cc1Cl,–,–,clearance [1]: 180 mL/min/kg; bioavailability [5]: 7.2%
36.2 nM,> 95%,34 nM,3 nM,6.6 nM,26 nM,81 pmol/min/mg,> 95%,> 95%,19,8.6,2.9,286,58,74700 ng·h/mL,46.4%,0.6,132 nM,COc1ccc(CNC(=O)c2cc(C#CC(C)(C)NC(C)=O)cnc2NCc2ccc3c(c2)OCO3)cc1Cl,inactive,inactive,"concentration at 504 h [22]: 1890 nM; CL (Rattus norvegicus [23]): 27.8 mL/min/kg; Ratio [24]: 0.2; AUC (Rattus norvegicus [25]): 24901 ng·h/mL; Kp at 2 h [26]: 0.07; concentration at 504 h [27]: 5670 nM; fraction unbound at 4 h, 10 µM [28]: 0.01; Ratio [29]: 859; concentration at 504 h [30]: 370 nM"
11.6 nM,> 95%,13 nM,0.44 nM,0.28 nM,5.4 nM,103 pmol/min/mg,> 95%,> 95%,68,97,3.2,324,203,3310 ng·h/mL,23.8%,2,19 nM,Cc1ccc(CNC(=O)c2cc(C#CC(C)(C)O)cnc2NCc2ccc3c(c2)OCO3)cc1C(F)F,inactive,inactive,"inhibition (Rattus norvegicus [31]): Active; concentration at 504 h [22]: 91 nM; CL (Rattus norvegicus [23]): 12.3 mL/min/kg; Ratio [24]: 0.7; AUC (Rattus norvegicus [25]): 1105 ng·h/mL; Kp at 2 h [26]: 0.21; concentration at 504 h [27]: 272 nM; fraction unbound at 4 h, 10 µM [28]: 0.01; Ratio [29]: 972; concentration at 504 h [30]: 57 nM"
